From ChEMBL document CHEMBL1641497, “A potent and selective indole N-type calcium channel (Ca(v)2.2) blocker for the treatment of pain” (Bioorg Med Chem Lett, 2011)

Key:
[1] = target: Cav1.2 (voltage-dependent L-type calcium channel subunit alpha-1C) (Homo sapiens, UniProt Q13936); assay: Blockade of Cav1.2 channel at 10 uM by fluorescent calcium-influx assay
How it was run: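 Cav1.2 (L-type) channel block measured with a fluorescent calcium-influx FLIPR assay. Results are reported as % inhibition at 10 μM test concentration.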

[2] = target: T1, Nuclear receptor subfamily 1 group I member 2 (Homo sapiens, UniProt O75469); assay: Activity at PXR by induction assay
T1 sequence (O75469 whole entry): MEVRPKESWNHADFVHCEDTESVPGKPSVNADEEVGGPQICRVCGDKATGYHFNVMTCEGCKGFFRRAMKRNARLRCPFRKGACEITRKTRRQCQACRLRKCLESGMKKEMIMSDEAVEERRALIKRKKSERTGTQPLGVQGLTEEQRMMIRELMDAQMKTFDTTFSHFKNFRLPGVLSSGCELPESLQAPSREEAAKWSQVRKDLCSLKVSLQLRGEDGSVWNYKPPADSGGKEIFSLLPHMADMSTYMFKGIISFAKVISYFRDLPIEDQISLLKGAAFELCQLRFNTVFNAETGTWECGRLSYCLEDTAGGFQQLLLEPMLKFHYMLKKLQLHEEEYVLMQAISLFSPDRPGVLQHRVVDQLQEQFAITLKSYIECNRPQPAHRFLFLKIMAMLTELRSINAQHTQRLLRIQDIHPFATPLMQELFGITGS

[3] = target: T2, Voltage-dependent N-type calcium channel subunit alpha-1B (Homo sapiens, UniProt Q00975); assay: Blockade of Cav2.2 channel at 10 uM by fluorescent calcium-influx assay
How it was run: (§1)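 […] Cav2.2 channel block measured in vitro with a fluorescent calcium-influx (FLIPR) assay. Results are reported as % inhibition at 10 μM, with an IC50 (μM) for selected compounds.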
Target sequence in this assay (Q00975 whole entry, looked up): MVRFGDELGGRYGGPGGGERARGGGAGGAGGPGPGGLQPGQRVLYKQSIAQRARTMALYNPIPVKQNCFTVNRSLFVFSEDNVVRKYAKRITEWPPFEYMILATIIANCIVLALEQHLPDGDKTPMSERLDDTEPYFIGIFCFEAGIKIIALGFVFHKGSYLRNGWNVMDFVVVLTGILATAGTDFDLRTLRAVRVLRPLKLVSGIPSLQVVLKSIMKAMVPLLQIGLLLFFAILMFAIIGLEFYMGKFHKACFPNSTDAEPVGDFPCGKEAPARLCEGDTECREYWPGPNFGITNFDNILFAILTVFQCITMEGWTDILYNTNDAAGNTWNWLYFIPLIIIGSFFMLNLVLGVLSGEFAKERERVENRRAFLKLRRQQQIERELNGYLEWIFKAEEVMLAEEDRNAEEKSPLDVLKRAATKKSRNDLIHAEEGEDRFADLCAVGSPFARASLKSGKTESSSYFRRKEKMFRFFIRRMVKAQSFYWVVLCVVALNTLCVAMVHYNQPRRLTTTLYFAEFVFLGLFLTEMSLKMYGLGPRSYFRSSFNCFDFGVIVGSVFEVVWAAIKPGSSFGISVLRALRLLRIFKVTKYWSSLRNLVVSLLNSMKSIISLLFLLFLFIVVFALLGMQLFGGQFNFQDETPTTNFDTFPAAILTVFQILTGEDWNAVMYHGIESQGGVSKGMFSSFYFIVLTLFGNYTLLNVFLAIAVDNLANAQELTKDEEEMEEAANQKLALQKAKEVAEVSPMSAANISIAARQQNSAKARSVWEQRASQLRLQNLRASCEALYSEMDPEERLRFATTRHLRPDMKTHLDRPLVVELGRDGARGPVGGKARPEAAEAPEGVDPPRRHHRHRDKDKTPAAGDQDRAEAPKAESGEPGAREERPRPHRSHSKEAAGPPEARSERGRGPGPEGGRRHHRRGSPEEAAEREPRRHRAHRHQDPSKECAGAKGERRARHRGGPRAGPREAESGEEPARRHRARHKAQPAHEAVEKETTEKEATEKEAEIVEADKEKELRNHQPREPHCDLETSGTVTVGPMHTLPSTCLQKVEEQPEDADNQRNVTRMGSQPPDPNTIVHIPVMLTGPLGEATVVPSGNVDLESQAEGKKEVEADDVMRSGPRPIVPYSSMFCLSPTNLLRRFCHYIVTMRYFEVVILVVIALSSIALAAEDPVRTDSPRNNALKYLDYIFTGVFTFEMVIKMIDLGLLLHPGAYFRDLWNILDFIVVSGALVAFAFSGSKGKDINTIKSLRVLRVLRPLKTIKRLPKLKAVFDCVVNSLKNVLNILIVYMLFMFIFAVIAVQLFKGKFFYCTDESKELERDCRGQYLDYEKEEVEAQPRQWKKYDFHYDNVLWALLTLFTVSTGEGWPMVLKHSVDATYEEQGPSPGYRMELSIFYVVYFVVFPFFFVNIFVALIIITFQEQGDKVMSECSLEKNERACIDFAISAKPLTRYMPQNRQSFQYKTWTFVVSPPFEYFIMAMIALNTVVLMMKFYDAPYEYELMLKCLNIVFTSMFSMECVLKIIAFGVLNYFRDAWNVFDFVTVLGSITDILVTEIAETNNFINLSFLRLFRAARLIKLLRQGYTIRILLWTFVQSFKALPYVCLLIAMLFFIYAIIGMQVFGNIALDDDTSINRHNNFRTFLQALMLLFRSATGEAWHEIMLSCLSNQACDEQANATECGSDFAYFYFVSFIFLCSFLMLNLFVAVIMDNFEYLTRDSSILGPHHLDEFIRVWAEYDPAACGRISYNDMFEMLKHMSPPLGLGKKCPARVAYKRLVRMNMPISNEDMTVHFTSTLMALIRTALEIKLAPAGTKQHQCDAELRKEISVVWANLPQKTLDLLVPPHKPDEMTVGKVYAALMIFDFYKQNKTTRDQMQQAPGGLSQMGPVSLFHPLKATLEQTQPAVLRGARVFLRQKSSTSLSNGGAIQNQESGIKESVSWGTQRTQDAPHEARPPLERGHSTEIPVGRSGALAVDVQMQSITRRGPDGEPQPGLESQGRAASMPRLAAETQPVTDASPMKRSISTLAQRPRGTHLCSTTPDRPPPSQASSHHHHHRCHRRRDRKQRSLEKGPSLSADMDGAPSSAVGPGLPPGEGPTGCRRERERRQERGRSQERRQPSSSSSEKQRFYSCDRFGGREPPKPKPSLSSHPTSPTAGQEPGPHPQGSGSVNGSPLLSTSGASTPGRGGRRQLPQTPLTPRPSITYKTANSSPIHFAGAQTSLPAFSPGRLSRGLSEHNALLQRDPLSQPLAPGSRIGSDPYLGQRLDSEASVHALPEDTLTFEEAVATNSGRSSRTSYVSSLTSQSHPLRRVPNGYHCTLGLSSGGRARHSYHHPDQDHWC

[4] = target: T2, Voltage-dependent N-type calcium channel subunit alpha-1B; assay: Blockade of Cav2.2 channel by fluorescent calcium-influx assay; how it was run: as §1
Target sequence in this assay (Q00975 whole entry): as the sequence (Q00975 whole entry, looked up) above

hERG (Homo sapiens) = assay: Blockade of hERG channel at 10 uM by displacement of MK-0499 binding
[5] = Oral bioavailability in rat at 3 mg/kg; format: ADME, organism-based; conditions: in vivo
How it was run: (§2)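 Rat PK with 1.0 mg/kg IV and 3.0 mg/kg PO doses, based on plasma analysis. Parameters: Cmax, dose-normalized AUC (μM h kg/mg), plasma clearance (mL/min/kg), Vdss (L/kg), T1/2 (h) and oral bioavailability (%).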

[6] = Metabolic stability in human liver microsomes assessed as compound remaining after 60 mins; format: ADME, Microsome; conditions: read-out: Stability
How it was run: (§3)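 Compounds incubated with human or rat liver microsomes for 60 min. Read-out is the percent of parent compound remaining.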

[7] = Metabolic stability in rat liver microsomes assessed as compound remaining after 60 mins; format: ADME, Microsome; conditions: read-out: Stability; how it was run: as §3
Rattus norvegicus = assay: Dose normalized AUC in rat at 1 mg/kg, iv and 3 mg/kg, po; format: ADME, organism-based; conditions: in vivo; how it was run: as §2
[8] = Plasma clearance in rat at 1 mg/kg, iv and 3 mg/kg, po; format: ADME, organism-based; how it was run: as §2
[9] = Half life in rat at 1 mg/kg, iv and 3 mg/kg, po; format: ADME, organism-based; conditions: in vivo; how it was run: as §2
[10] = target: Nav1.5 (sodium channel protein type 5 subunit alpha) (Homo sapiens, UniProt Q14524); assay: Blockade of Nav1.5 channel at 10 uM by fluorescent […] assay

Sequence of Cav1.2 (voltage-dependent L-type calcium channel subunit alpha-1C) (Q13936 whole entry): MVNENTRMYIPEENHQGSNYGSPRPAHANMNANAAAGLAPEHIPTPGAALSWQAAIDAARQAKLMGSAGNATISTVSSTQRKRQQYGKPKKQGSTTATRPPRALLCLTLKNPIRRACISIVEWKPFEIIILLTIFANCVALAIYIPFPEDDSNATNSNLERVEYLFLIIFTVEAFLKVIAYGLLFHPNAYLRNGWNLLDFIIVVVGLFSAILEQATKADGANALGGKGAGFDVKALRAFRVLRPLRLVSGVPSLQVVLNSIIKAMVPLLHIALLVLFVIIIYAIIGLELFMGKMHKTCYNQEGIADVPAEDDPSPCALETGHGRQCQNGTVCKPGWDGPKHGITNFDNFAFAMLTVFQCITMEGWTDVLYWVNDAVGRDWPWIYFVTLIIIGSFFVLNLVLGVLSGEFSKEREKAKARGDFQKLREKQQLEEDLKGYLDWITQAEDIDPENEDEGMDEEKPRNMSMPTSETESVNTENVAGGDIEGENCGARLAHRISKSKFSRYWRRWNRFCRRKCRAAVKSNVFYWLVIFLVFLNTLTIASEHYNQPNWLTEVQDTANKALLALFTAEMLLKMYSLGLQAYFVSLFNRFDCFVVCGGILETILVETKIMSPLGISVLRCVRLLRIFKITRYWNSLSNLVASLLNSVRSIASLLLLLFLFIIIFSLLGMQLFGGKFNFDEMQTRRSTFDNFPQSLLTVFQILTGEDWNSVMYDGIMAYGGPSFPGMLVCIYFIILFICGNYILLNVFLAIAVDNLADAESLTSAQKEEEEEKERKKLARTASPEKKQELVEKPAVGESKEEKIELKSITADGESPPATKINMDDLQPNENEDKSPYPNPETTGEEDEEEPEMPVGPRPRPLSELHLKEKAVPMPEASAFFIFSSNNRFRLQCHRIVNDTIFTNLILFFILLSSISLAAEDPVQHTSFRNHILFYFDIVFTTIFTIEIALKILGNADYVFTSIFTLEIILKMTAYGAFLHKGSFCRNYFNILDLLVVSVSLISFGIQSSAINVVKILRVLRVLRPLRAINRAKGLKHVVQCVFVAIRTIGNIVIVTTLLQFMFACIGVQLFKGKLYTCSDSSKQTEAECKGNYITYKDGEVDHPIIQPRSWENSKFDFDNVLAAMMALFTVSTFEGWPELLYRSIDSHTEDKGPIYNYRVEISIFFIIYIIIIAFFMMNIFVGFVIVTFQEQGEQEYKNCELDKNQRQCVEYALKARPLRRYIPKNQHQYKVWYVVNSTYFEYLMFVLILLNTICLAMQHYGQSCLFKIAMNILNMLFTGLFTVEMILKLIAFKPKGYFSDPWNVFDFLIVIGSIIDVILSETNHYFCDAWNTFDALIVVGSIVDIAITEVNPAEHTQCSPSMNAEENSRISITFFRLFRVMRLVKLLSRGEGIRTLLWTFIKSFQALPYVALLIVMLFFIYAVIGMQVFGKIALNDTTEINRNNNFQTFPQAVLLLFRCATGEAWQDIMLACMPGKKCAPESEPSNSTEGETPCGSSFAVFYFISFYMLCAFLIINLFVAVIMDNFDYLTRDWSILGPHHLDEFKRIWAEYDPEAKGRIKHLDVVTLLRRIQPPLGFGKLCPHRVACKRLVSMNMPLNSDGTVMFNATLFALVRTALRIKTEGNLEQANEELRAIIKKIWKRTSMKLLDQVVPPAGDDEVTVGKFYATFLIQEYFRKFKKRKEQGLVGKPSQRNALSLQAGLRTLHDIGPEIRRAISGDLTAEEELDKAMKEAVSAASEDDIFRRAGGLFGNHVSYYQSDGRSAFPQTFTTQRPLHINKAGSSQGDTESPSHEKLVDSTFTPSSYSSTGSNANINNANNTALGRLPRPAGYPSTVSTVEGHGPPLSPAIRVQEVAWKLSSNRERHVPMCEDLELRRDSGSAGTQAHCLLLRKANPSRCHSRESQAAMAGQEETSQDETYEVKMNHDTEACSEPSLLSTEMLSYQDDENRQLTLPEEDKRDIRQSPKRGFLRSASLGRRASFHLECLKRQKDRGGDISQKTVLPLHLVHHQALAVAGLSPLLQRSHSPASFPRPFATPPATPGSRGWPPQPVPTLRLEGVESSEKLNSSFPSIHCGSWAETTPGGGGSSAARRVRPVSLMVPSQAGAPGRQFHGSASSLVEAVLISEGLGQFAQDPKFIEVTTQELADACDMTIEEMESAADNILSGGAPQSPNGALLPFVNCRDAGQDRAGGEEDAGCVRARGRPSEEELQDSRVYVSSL

Row | EC50 [2] [nM] | inhibition [3] [%] | IC50 [4] [nM] | SMILES | inhibition at 10 µM [1] [%] | other results
1 | 6640 | – | – | CC(C)(C)NC(=O)Cn1c(C(=O)NC(C)(C)C)cc2cc(C(C)(C)C(=O)NC(C)(C)C)ccc21 | 24 | –
2 | 570 | – | – | CC(C)(C)NC(=O)Cn1c(C(C)(C)C)cc2cc(C(C)(C)C(=O)NC(C)(C)C)ccc21 | 47 | –
3 | – | 78 | – | Cc1cc(C)cc(-c2cc3cc(C(C)(C)C(=O)NC(C)(C)C)ccc3[nH]2)c1 | – | –
4 | > 30000 | 98 | 190 | Cc1cc(C)cc(-c2cc3cc(C(C)(C)C(=O)NC(C)(C)C)ccc3n2CC(=O)NC(C)(C)C)c1 | 78 | inhibition at 10 µM (hERG (Homo sapiens)): 33%
5 | – | 89 | 1150 | Cc1cc(C)cc(-c2cc3cc(C(C)(C)C(=O)NC4CC4)ccc3n2CC(C)O)c1 (stereo not given) | – | –
6 | 1810 | – | – | CC(C)(C)NC(=O)Cn1c(-c2ccccc2)cc2cc(C(C)(C)C(=O)NC(C)(C)C)ccc21 | 79 | –
7 | – | 99 | 540 | Cc1cc(C)cc(-c2cc3cc(C(C)(C)C(=O)NC(C)(C)C)ccc3n2Cc2c(C)noc2C)c1 | – | inhibition at 10 µM (hERG (Homo sapiens)): 65%
8 | – | 44 | – | Cc1cc(C)cc(-c2cc3cc(C(C)(C)CO)ccc3n2CC(C)O)c1 (stereo not given) | 32 | –
9 | – | 91 | 660 | Cc1cc(C)cc(-c2cc3cc(C(C)(C)C(=O)NC(C)(C)C)ccc3n2CC(=O)OC(C)(C)C)c1 | 48 | inhibition at 10 µM (hERG (Homo sapiens)): 60%
10 | – | 89 | 870 | Cc1cc(C)cc(-c2cc3cc(C(C)(C)C(=O)N(C)C)ccc3n2CC(C)O)c1 (stereo not given) | 52 | –
11 | 600 | – | – | CC(C)(C)NC(=O)C(c1ccccn1)n1ccc2cc(C(C)(C)C(=O)NC(C)(C)C)ccc21 (stereo not given) | 64 | –
12 | – | 99 | 520 | COCCn1c(-c2cc(C)cc(C)c2)cc2cc(C(C)(C)C(=O)NC(C)(C)C)ccc21 | 70 | –
13 | – | 91 | 1170 | Cc1cc(C)cc(-c2cc3cc(C(C)(C)C(=O)NCC(F)(F)F)ccc3n2CC(C)O)c1 (stereo not given) | – | –
14 | – | 70 | – | COC(=O)C(C)(C)c1ccc2c(c1)cc(-c1cc(C)cc(C)c1)n2CC(C)O (stereo not given) | 64 | –
15 | 10800 | – | – | CC(C)(C)NC(=O)Cn1c(-c2cc(C(F)(F)F)cc(C(F)(F)F)c2)cc2cc(C(C)(C)C(=O)NC(C)(C)C)ccc21 | 61 | –
16 | – | 97 | 680 | Cc1cc(C)cc(-c2cc3cc(C(=O)NC(C)(C)C)ccc3n2CC(C)O)c1 (stereo not given) | 90 | inhibition at 10 µM (hERG (Homo sapiens)): 64%
17 | 940 | – | – | CC(C)(C)NC(=O)Cn1c(-c2ccc(F)cc2F)cc2cc(C(C)(C)C(=O)NC(C)(C)C)ccc21 | 93 | –
18 | > 30000 | – | – | CC(C)(C)NC(=O)Cn1c(-c2cccc(OC(F)(F)F)c2)cc2cc(C(C)(C)C(=O)NC(C)(C)C)ccc21 | 93 | bioavailability [5]: 26%; remaining at 1 h [6]: 0.82%; remaining at 1 h [7]: 22%; AUC (Rattus norvegicus): 0.83 µM·kg·h/mg; clearance [8]: 11 mL/min/kg; half-life [9]: 2.27 h
19 | > 30000 | – | – | CC(C)(C)NC(=O)Cn1c(-c2ccccc2OC(F)(F)F)cc2cc(C(C)(C)C(=O)NC(C)(C)C)ccc21 | 79 | bioavailability [5]: 38%; remaining at 1 h [6]: 0.04%; remaining at 1 h [7]: 2.5%; AUC (Rattus norvegicus): 0.57 µM·kg·h/mg; clearance [8]: 21 mL/min/kg; half-life [9]: 2.68 h
20 | – | 36 | – | Cc1cc(C)cc(-c2cc3cc(C(C)(C)C(=O)NC(C)(C)C)ccc3n2Cc2ccc(Cl)cc2)c1 | – | –
21 | > 30000 | – | – | CC(C)(C)NC(=O)Cn1c(-c2cc(F)cc(C(F)(F)F)c2)cc2cc(C(C)(C)C(=O)NC(C)(C)C)ccc21 | 88 | –
22 | > 30000 | – | – | CC(C)(C)NC(=O)Cn1c(-c2ccc(F)cc2)cc2cc(C(C)(C)C(=O)NC(C)(C)C)ccc21 | 82 | –
23 | – | 59 | – | Cc1cc(C)cc(-c2cc3cc(C(C)(C)C(=O)NC(C)(C)C)ccc3n2C(=O)OC(C)(C)C)c1 | – | –
24 | 740 | – | – | COc1ccccc1-c1cc2cc(C(C)(C)C(=O)NC(C)(C)C)ccc2n1CC(=O)NC(C)(C)C | 60 | –
25 | – | – | 880 | CCCN[C@@H](C)c1c(-c2cc(C)cc(C)c2)[nH]c2ccc(C(C)(C)C(=O)N3C4CCC3CC4)cc12 | 62 | inhibition at 10 µM [10]: 44%
26 | – | – | 600 | CCOC(=O)C(C)(C)c1ccc2c(c1)c([C@H](C)CO)c(-c1cc(C)cc(C)c1)n2C(=O)OC(C)(C)C | 40 | inhibition at 10 µM [10]: 25%
27 | – | 36 | – | Cc1cc(C)cc(-c2cc3cc(OC(F)(F)F)ccc3n2CC(C)O)c1 (stereo not given) | 43 | –
